Assay results of several laboratories.
Each line is one published result; the experiments were not run side by side.
Target: Focal adhesion kinase 1 (PTK2, Homo sapiens, UniProt Q05397)

CCCCC(=O)Nc1ccc(-c2ccc3ncn(CCC)c(=O)c3c2)cn1  remaining binding (binding; competition with immobilised ligand; 0.5 µM): 87%
C#Cc1cc(-c2cc(Nc3nc(N[C@@H](C)c4ccc(F)cn4)ncc3Cl)n[nH]2)ccc1C=O  inhibition (enzyme activity; inhibitor; 0.2 µM): 31.2%
Cc1ccc(NC(=O)c2ccnc(C(F)(F)F)c2)cc1-c1cc(OCCO)nc(N2CCOCC2)c1  remaining signal (cell-free assay; 1 µM): 100%
C=CC(=O)N1CCC[C@@H](n2nc(-c3ccc(Oc4ccccc4)cc3)c3c(N)ncnc32)C1  inhibition (enzyme activity; inhibitor; 1 µM): 5%
Cc1cc(O)c(-c2ccc([C@@H](C)CN(C)C)cc2)c2c1[nH]c(=O)c1sccc12  inhibition (enzyme activity; inhibitor; 0.1 µM): 8.92%
C[C@H]1CC[C@H](n2c3cnccc3c3cnc(Nc4ccc5c(n4)CCN(C(=O)CO)C5)nc32)CC1  remaining signal (cell-free assay; inhibitor; 1 µM): 69%
N#Cc1ccc(NC(=O)Nc2ccccc2)cc1  remaining binding (cell-free assay; competition with immobilised ligand; 25 µM): 100%
CO[C@@H]1[C@H](N(C)C(=O)c2ccccc2)C[C@H]2O[C@]1(C)n1c3ccccc3c3c4c(c5c6ccccc6n2c5c31)C(=O)NC4  inhibition (enzyme activity; inhibitor; 1 µM): 2%
C#Cc1cnc(Nc2ccnc(CO)c2)nc1Nc1ccccc1S(C)(=O)=NC#N (stereo not shown)  remaining signal (cell-free assay; 1 µM): 40%
COc1ccc2oc(-c3ccc4nc(N)oc4c3)c/c(=N\c3ccccc3NC(=O)CCN)c2c1  remaining binding (binding; 1 µM): 84%
